In ChEMBL document CHEMBL1649125, “Efficacy of the novel diamidine compound 2,5-Bis(4-amidinophenyl)- furan-bis-O-Methlylamidoxime (Pafuramidine, DB289) against Trypanosoma brucei rhodesiense infection in vervet monkeys after oral administration” (2009) one finds Activity and Time data, which are given here for one compound.

Calls of active or inactive are those of the source. The calls are words filed in the database; no cut-off is given here.

The subject of test [1] is Trypanosoma brucei rhodesiense. Put plainly: Antitrypanosomal activity against Trypanosoma brucei rhodesiense infected in vervet monkey assessed as change in packed cell volume at 1 mg/kg, po administered on day 7 post infection for 5 days measured on day 28 post treatment. It is filed as functional. The gist of the method: (§1)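 Vervet monkeys, three per group, were infected intravenously with T. b. rhodesiense KETRI 2537. From day 7 p.i., a drug suspension was given by oral gavage once daily for 5 consecutive days. Packed cell volume was expressed as % change from the group's mean preinfection value. PCV was read at day 0 p.t., day 28 p.t. and endpoint, with follow-up to 180 days p.t.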

Test [2] deals with Trypanosoma brucei rhodesiense. The test can be described thus: Antitrypanosomal activity against Trypanosoma brucei rhodesiense infected in vervet monkey assessed as change in packed cell volume at 10 mg/kg, po administered on day 28 post infection for 10 days measured on day 28 post treatment. Type of test: functional. The gist of the method: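 Three vervet monkeys were infected intravenously with T. b. rhodesiense KETRI 2537 and treated in late-stage disease. From day 28 p.i., a drug suspension was given by oral gavage once daily for 10 consecutive days. PCV was reported as % change from the mean preinfection value at day 0 p.t., day 28 p.t. and endpoint. Monitoring continued up to 180 days p.t.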

The test system of test [3] is Trypanosoma brucei rhodesiense. Put plainly: Antimicrobial activity against Trypanosoma brucei rhodesiense infected in vervet monkeys assessed as cure from infection at 10 mg/kg, po administered on day 7 post infection for 5 days. Type of test: functional, organism-based. Also noted: dose 10 mg/kg. The gist of the method:
(§2)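 Vervet monkeys (n=3 per group), infected with T. b. rhodesiense KETRI 2537. Dosed by oral gavage with a suspension once daily for 5 consecutive days from day 7 p.i. Cure meant no trypanosomes over 180 days p.t. in blood (wet film, HCT) or CSF (hemocytometer, centrifugation), with mouse subinoculation of negative samples.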

Test [4] relates to Trypanosoma brucei rhodesiense. Put plainly: Antitrypanosomal activity against Trypanosoma brucei rhodesiense infected in vervet monkey 484 assessed as time to detect CSF parasitosis at 1 mg/kg, po administered on day 7 post infection for 5 days measured after 7 to 14 days. Type of test: functional. The gist of the method: (§3)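 Trypanosomes and white cells in free-flowing CSF were counted by hemocytometer. Negative CSF was centrifuged and re-examined. Samples still negative were inoculated at 0.2 ml intraperitoneally into two mice each. Drug was given once daily by oral gavage: 5 days from day 7 p.i., or 10 days from day 28 p.i.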

Test [5] has as its system Trypanosoma brucei rhodesiense. Put plainly: Antitrypanosomal activity against Trypanosoma brucei rhodesiense infected in vervet monkey 483 assessed as time to detect parasitemia in wet films of blood at 3 mg/kg, po administered on day 7 post infection for 5 days by hematocrit centrifugation technique. It is filed as functional. The gist of the method:
(§4)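 Parasitemia was monitored from 3 days p.i. in ear-prick or inguinal venous blood. Methods were wet-film microscopy (detection limit 10^5 trypanosomes/ml) and hematocrit centrifugation technique (detection limit 10^3 trypanosomes/ml). Drug was given once daily by oral gavage: 5 days from day 7 p.i., or 10 days from day 28 p.i.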

The test system of test [6] is Trypanosoma brucei rhodesiense. Put plainly: Antitrypanosomal activity against Trypanosoma brucei rhodesiense infected in vervet monkey 471 assessed as time to detect parasitemia at 10 mg/kg, po administered on day 14 post infection for 5 days. Type of test: functional.
Test [7] concerns Trypanosoma brucei rhodesiense. The test can be described thus: Antitrypanosomal activity against Trypanosoma brucei rhodesiense infected in vervet monkey 483 assessed as time to detect CSF parasitosis at 3 mg/kg, po administered on day 7 post infection for 5 days measured after 7 to 14 days. Type of test: functional. Put shortly:
as §3

Test [8] deals with Trypanosoma brucei rhodesiense. Put plainly: Antitrypanosomal activity against Trypanosoma brucei rhodesiense infected in vervet monkey assessed as body weight change at 3 mg/kg, po administered on day 7 post infection for 5 days measured on day 28 post treatment. It is filed as functional. The gist of the method: (§5)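 Body weight change is given as percent of the mean preinfection weight (n=3 per group). It was recorded at day 0 p.t., day 28 p.t. and end point. Oral gavage was once daily: 5 days from day 7 p.i., or 10 days from day 28 p.i.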

The test system of test [9] is Trypanosoma brucei rhodesiense. Put plainly: Antitrypanosomal activity against Trypanosoma brucei rhodesiense infected in vervet monkey 490 assessed as time to detect CSF parasitosis at 10 mg/kg, po administered on day 28 post infection for 10 days measured after 14 to 21 days by microscopy. Type of test: functional. The gist of the method:
as §3

For test [10], the system named is Trypanosoma brucei rhodesiense. Put plainly: Antitrypanosomal activity against Trypanosoma brucei rhodesiense infected in vervet monkey 484 assessed as time to detect parasitemia at 1 mg/kg, po administered on day 7 post infection for 5 days. It is filed as functional, organism-based. Further details: dose 1 mg/kg. The gist of the method:
as §4

Test [11] has as its system Trypanosoma brucei rhodesiense. The test can be described thus: Antitrypanosomal activity against Trypanosoma brucei rhodesiense infected in vervet monkey 468 assessed as cure from infection at 10 mg/kg, po administered on day 7 post infection for 5 days. Further details: dose 10 mg/kg. It is filed as functional, organism-based. The gist of the method: as §2
Test [12] concerns Trypanosoma brucei rhodesiense. Put plainly: Antitrypanosomal activity against Trypanosoma brucei rhodesiense infected in vervet monkey 483 assessed as time to detect parasitemia at 3 mg/kg, po administered on day 7 post infection for 5 days. It is filed as functional. The gist of the method:
as §4

The subject of test [13] is Trypanosoma brucei rhodesiense. The test can be described thus: Antitrypanosomal activity against Trypanosoma brucei rhodesiense infected in vervet monkey assessed as change in packed cell volume at 3 mg/kg, po administered on day 7 post infection for 5 days. Type of test: functional. Put shortly:
as §1

For test [14], the system named is Trypanosoma brucei rhodesiense. Put plainly: Antitrypanosomal activity against Trypanosoma brucei rhodesiense infected in vervet monkey 520 assessed as time to detect CSF parasitosis at 10 mg/kg, po administered on day 28 post infection for 10 days measured after 14 to 21 days by microscopy. It is filed as functional. The gist of the method: as §3
Test [15] relates to Trypanosoma brucei rhodesiense. The test can be described thus: Antitrypanosomal activity against Trypanosoma brucei rhodesiense infected in vervet monkey assessed as body weight change at 1 mg/kg, po administered on day 7 post infection for 5 days measured on day 28 post treatment. To be noted: in the assay text read “day 1 post treatment” for “day 28 post treatment”. It is filed as functional. Put shortly:
as §5

In test [16] the test system is Trypanosoma brucei rhodesiense. The test can be described thus: Antitrypanosomal activity against Trypanosoma brucei rhodesiense infected in vervet monkey assessed as body weight change at 10 mg/kg, po administered on day 14 post infection for 5 days. Type of test: functional.
Test [17] deals with Trypanosoma brucei rhodesiense. The test can be described thus: Antitrypanosomal activity against Trypanosoma brucei rhodesiense infected in vervet monkey assessed as change in packed cell volume at 1 mg/kg, po administered on day 7 post infection for 5 days. It is filed as functional. Put shortly: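 Packed cell volume change is given as percent of the mean preinfection PCV in 3 monkeys. It was recorded at day 0 p.t., day 28 p.t. and end point, after 5 daily oral gavage doses starting day 7 p.i.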

For test [18], the system named is Trypanosoma brucei rhodesiense. Put plainly: Antitrypanosomal activity against Trypanosoma brucei rhodesiense infected in vervet monkey 485 assessed as time to detect CSF parasitosis at 1 mg/kg, po administered on day 7 post infection for 5 days measured after 7 to 14 days. It is filed as functional. Put shortly: as §3
For test [19], the system named is Trypanosoma brucei rhodesiense. The test can be described thus: Antimicrobial activity against Trypanosoma brucei rhodesiense infected in vervet monkeys assessed as cure from infection at 3 mg/kg, po administered on day 7 post infection for 5 days. Further details: dose 3 mg/kg. Type of test: functional, organism-based. The gist of the method:
as §2

Test [20] deals with Trypanosoma brucei rhodesiense. Put plainly: Antitrypanosomal activity against Trypanosoma brucei rhodesiense infected in vervet monkey assessed as change in packed cell volume at 10 mg/kg, po administered on day 7 post infection for 5 days measured on day 28 post treatment. It is filed as functional. Put shortly: as §1
In test [21] the test system is Trypanosoma brucei rhodesiense. Put plainly: Antitrypanosomal activity against Trypanosoma brucei rhodesiense infected in vervet monkey 471 assessed as time to detect CSF parasitosis at 10 mg/kg, po administered on day 14 post infection for 5 days measured after 7 to 14 days. It is filed as functional, organism-based. Further details: dose 10 mg/kg.
Test [22] has as its system Trypanosoma brucei rhodesiense. The test can be described thus: Antitrypanosomal activity against Trypanosoma brucei rhodesiense infected in vervet monkey assessed as change in packed cell volume at 3 mg/kg, po administered on day 7 post infection for 5 days measured on day 28 post treatment. Type of test: functional. Put shortly: as §1
Test [23] relates to Trypanosoma brucei rhodesiense. The test can be described thus: Antitrypanosomal activity against Trypanosoma brucei rhodesiense infected in vervet monkey 482 assessed as time to detect parasitemia in wet films of blood at 3 mg/kg, po administered on day 7 post infection for 5 days by hematocrit centrifugation technique. It is filed as functional. Put shortly: as §4
For test [24], the system named is Trypanosoma brucei rhodesiense. Put plainly: Antitrypanosomal activity against Trypanosoma brucei rhodesiense infected in vervet monkey 463 assessed as time to detect CSF parasitosis at 1 mg/kg, po administered on day 7 post infection for 5 days measured after 14 to 21 days by microscopy. It is filed as functional, organism-based. Further details: dose 1 mg/kg. The gist of the method:
as §3

Regarding `CONC(=N)c1ccc(-c2ccc(-c3ccc(C(=N)NOC)cc3)o2)cc1` [PAFURAMIDINE], the Activity in [1] is -17%; in test [2], -9.1%; in test [8], -6.6%; in [13], -9.4%; in test [15], -2.1%; in test [16] it was -4.2%. The results for the Activity in test [17], in test [20] and in [22] were -4.3%, -1.6% and -2.9%, respectively. In addition, the outcome in test [3] and in test [19] was Active. The Time in test [4] worked out at 7 days; in test [5], 66 days; in [6] it was 56 days; in [7] it was 69 days; in [9] it was 42 days; in test [12], 69 days. The Time turned out to be 119 days in test [14], 14 days in [18] and 79 days in test [23]. The Time result in test [10], in test [21] and in [24] was “inactive” throughout. Besides, the Time entry in test [11] is “Active”.
